Source: ChEMBL document CHEMBL3351274, “Sensitization of tumor necrosis factor-related apoptosis-inducing ligand (TRAIL)-resistant primary prostate cancer cells by isoegomaketone from Perilla frutescens” (J Nat Prod, 2014)

Columns and labels:
[1] = Sensitization of TRAIL-induced apoptosis in human RC-58T/h/SA#4 cells assessed as cytochrome C level in cytosol at 20 uM after 24 hrs by immunoblotting analysis relative to untreated control; format: functional
In short: (§1)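 Cells given 20 μM compound and/or 100 ng/mL TRAIL for 24 h. Mitochondrial and cytosolic fractions prepared with a mitochondria isolation kit. Fractions resolved by 12% SDS-PAGE at 10 μg/lane and immunoblotted with anti-cytochrome c or anti-AIF overnight at 4 °C, then HRP secondary and ECL detection.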

Homo sapiens [2] = organism: Homo sapiens; test: Sensitization of TRAIL-induced apoptosis in human RC-58T/h/SA#4 cells assessed as AIF level in mitochondria at 20 uM after 24 hrs by immunoblotting analysis relative to untreated control; format: functional, cell-based; in short: as §1
[3] = Induction of apoptosis in human RC-58T/h/SA#4 cells assessed as DR5 expression at 20 uM after 18 hrs by immunoblotting analysis relative to untreated control; format: functional
[4] = Sensitization of TRAIL-induced apoptosis in human RC-58T/h/SA#4 cells assessed as Bax activation at 20 uM after 24 hrs by immunoblotting analysis relative to untreated control; format: functional
In short: (§2)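 Cells seeded at 5 × 10^4 cells/mL and cultured 24 h, then given 20 μM compound and/or 100 ng/mL TRAIL for 24 h. Whole-cell lysate made in Tris/NaCl/EDTA/NaF/pyrophosphate/PMSF/aprotinin buffer, 30 min on ice, protein measured by BCA. 12% SDS-PAGE at 10 μg/lane, nitrocellulose blot, primary antibodies (caspase-3, -8, -9, Bax, Bcl-2, PARP) overnight at 4 °C, HRP secondary, ECL.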

Homo sapiens [5] = organism: Homo sapiens; test: Induction of apoptosis in human RC-58T/h/SA#4 cells assessed as CHOP expression at 2.5 to 40 uM by immunoblotting analysis relative to untreated control; format: functional, cell-based; details: TDE = time-dependent effect
In short: (§3)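 RC-58T/h/SA#4 cells seeded at 5 × 10^4 cells/mL and cultured 24 h, then given compound across a concentration series or at fixed dose over a time course. Lysates were quantified by BCA. 10 μg protein/lane run on 12% SDS-PAGE and transferred to nitrocellulose. Blots probed for p53, CHOP and β-actin with HRP secondary and ECL.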

[6] = Induction of apoptosis in human RC-58T/h/SA#4 cells assessed as AIF level in cytosol at 20 uM after 24 hrs by immunoblotting analysis relative to untreated control; format: functional
In short: (§4)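 Cells grown in DMEM/10% FBS at 37 °C, 5% CO2, then treated 24 h with compound (20 μM) with or without TRAIL (100 ng/mL). Whole lysates were used for Bax and Bcl-2. Cytosolic and mitochondrial fractions were prepared with a mitochondria isolation kit for AIF and cytochrome c. Blotting used 10 μg protein/lane, 12% SDS-PAGE, nitrocellulose, overnight primary antibody at 4 °C and ECL detection.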

[7] = Induction of apoptosis in human RC-58T/h/SA#4 cells assessed as DR4 expression at 20 uM after 12 hrs by immunoblotting analysis relative to untreated control; format: functional
[8] = Induction of apoptosis in human RC-58T/h/SA#4 cells assessed as DR5 expression at 40 uM after 24 hrs by immunoblotting analysis relative to untreated control; format: functional
Homo sapiens [9] = organism: Homo sapiens; test: Induction of apoptosis in human RC-58T/h/SA#4 cells assessed as AIF level in mitochondria at 20 uM after 24 hrs by immunoblotting analysis relative to untreated control; format: functional, cell-based; in short: as §4
[10] = Induction of apoptosis in human RC-58T/h/SA#4 cells assessed as DR4 expression at 2.5 uM after 24 hrs by immunoblotting analysis relative to untreated control; format: functional
[11] = Induction of apoptosis in human RC-58T/h/SA#4 cells assessed as DR5 expression at 10 uM after 24 hrs by immunoblotting analysis relative to untreated control; format: functional
[12] = Induction of apoptosis in human RC-58T/h/SA#4 cells assessed as CHOP expression at 20 uM after 6 hrs by immunoblotting analysis relative to untreated control; format: functional; in short: as §3
[13] = Induction of apoptosis in human RC-58T/h/SA#4 cells assessed as procaspase-9 activation at 20 uM after 24 hrs by immunoblotting analysis relative to untreated control; format: functional; in short: as §2
[14] = Induction of apoptosis in human RC-58T/h/SA#4 cells assessed as DR5 expression at 20 uM after 6 hrs by immunoblotting analysis relative to untreated control; format: functional
Homo sapiens [15] = organism: Homo sapiens; test: Induction of apoptosis in human RC-58T/h/SA#4 cells assessed as DR5 expression at 20 uM by immunoblotting analysis relative to untreated control; format: functional, cell-based; details: TDE = time-dependent effect
[16] = Sensitization of TRAIL-induced apoptosis in human RC-58T/h/SA#4 cells assessed as accumulation at Sub-G1 phase at 20 uM after 24 hrs by annexin-V/propidium iodide staining-based flow cytometry in presence of Dr5 Fc chimera (reference value: 4.8%); format: functional
[17] = Sensitization of TRAIL-induced apoptosis in human RC-58T/h/SA#4 cells assessed as accumulation at Sub-G1 phase at 20 uM after 24 hrs by annexin-V/propidium iodide staining-based flow cytometry in presence of pan-caspase inhibitor z-VAD-fmk (reference value: 4.8%); format: functional
Homo sapiens [18] = organism: Homo sapiens; test: Induction of apoptosis in human RC-58T/h/SA#4 cells assessed as p53 expression after 3 to 24 hrs by immunoblotting analysis relative to untreated control; format: functional, cell-based; in short: as §3
[19] = Sensitization of TRAIL-induced apoptosis in human RC-58T/h/SA#4 cells assessed as procaspase-8 activation at 20 uM after 24 hrs by immunoblotting analysis relative to untreated control; format: functional; in short: as §2
[20] = Sensitization of TRAIL-induced apoptosis in human RC-58T/h/SA#4 cells assessed as Bcl-2 activation at 20 uM after 24 hrs by immunoblotting analysis relative to untreated control; format: functional; in short: as §2
[21] = Sensitization of TRAIL-induced cytotoxicity against human RWPE1 cells assessed as cell viability at 20 uM after 24 hrs by SRB assay; format: cell-based; details: rwpe-1, 24 h
In short: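 Cells seeded at 5 × 10^4 cells/mL, grown in DMEM with 10% FBS, and given the compound with or without 100 ng/mL TRAIL for 24 h at 37 °C, 5% CO2. RWPE-1 tested at 20 μM. Cells fixed in 12% TCA for 1 h at 4 °C, stained 1 h with 0.4% SRB, washed in 1% acetic acid, dye dissolved in 10 mM Tris and absorbance read. Three experiments, means ± SD.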

[22] = Induction of ROS generation in human RC-58T/h/SA#4 cells at 40 uM after 30 mins by flow cytometry (reference value: 1.9%); format: functional
Homo sapiens [23] = organism: Homo sapiens; test: Induction of apoptosis in human RC-58T/h/SA#4 cells assessed as DR5 expression after 24 hrs by immunoblotting analysis relative to untreated control; format: functional, cell-based

With `CC(C)/C=C/C(=O)c1ccoc1` the Ratio [1] was 1.2, the Ratio (Homo sapiens [2]) was 0.3 and the Ratio [3] was 1.5. The Ratio [4] was 1.8, the Activity (Homo sapiens [5]) was “tde” and the Ratio [6] was 1.1. The Ratio [7] was 1, the Ratio [8] was 1.3 and the Ratio (Homo sapiens [9]) was 1.2. For the same compound, the Ratio [10] was 1.1, the Ratio [11] was 1.2 and the Ratio [12] was 1. The Ratio [13] was 0.8, the Ratio [14] was 1.3 and the Activity (Homo sapiens [15]) was “tde”. The Activity [16] was 14.3%, the Activity [17] was 14.4% and the Activity (Homo sapiens [18]) was “Dose-dependent effect”. The Ratio [19] was 0.3, the Ratio [20] was 0.5 and the Activity [21] was “Toxic”. For the same compound, the Activity [22] was 2.5% and the Activity (Homo sapiens [23]) was “Dose-dependent effect”.
